In one data set the target is Cytochrome P450 2C19 (Homo sapiens, UniProt P33261). Put plainly: Inhibition of CYP2C19 (unknown origin). In kind it is ADME.
Data set [1] in a line: AUClast in mouse at 14.6 mg/kg, po by LC-MS/MS analysis. In kind it is ADME, organism-based. Further details: dose 14.6 mg/kg, route oral, time 0 - last. The following applies: in vivo.
Data set [2] can be described thus: Half life in mouse at 1.15 mg/kg, iv by LC-MS/MS analysis. Type of data set: ADME, organism-based. The following applies: in vivo.
In a further data set the test system is Cavia porcellus. Put plainly: Cardiotoxicity in guinea pig assessed as decrease in mean arterial blood pressure at 22.4 mg/kg. Type of data set: toxicity, organism-based. Further details: scale not given: the % may be the effect or the level left. The following applies: in vivo.
For data set [3], the system named is Mus musculus. Put plainly: Antidiabetic activity in po dosed diet-induced obese C57Bl/6 mouse model assessed as decrease in plasma glucose AUC administered 30 mins prior to glucose challenge measured up to 90 mins post dose by OGTT. In kind it is functional, organism-based. In a few lines: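 Diet-induced obese mice dosed orally at 0.1–3.0 mg/kg 30 min before an oral glucose load (time 0). Glucose followed from 30 min pre-glucose to 90 min post-glucose. Saxagliptin 1 mg/kg was the positive control.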

The nature of data set [4]: Half life in dog at 1 mg/kg, iv by LC-MS/MS analysis. The following applies: in vivo. In kind it is ADME, organism-based, Canis lupus familiaris.
Another data set deals with T1, Cytochrome P450 1A2 (Homo sapiens, UniProt P05177).
T1 sequence (P05177 whole entry): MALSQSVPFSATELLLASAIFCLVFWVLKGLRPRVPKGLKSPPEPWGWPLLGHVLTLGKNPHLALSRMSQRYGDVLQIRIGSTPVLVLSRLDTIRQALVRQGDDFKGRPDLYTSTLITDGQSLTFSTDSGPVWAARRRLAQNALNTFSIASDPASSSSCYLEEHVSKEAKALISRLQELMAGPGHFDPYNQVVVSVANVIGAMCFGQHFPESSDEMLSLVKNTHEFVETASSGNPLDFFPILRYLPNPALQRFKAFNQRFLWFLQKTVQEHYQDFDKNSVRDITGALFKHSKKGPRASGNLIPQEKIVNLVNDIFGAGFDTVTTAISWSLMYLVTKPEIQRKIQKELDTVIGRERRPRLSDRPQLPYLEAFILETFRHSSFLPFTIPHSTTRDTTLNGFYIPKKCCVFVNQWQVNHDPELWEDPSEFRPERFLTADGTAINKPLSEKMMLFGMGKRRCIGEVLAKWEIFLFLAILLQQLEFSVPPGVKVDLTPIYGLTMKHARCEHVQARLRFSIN
Put plainly: Inhibition of CYP1A2 (unknown origin). In kind it is ADME.

Data set [5] relates to Mus musculus. Briefly: Antiobesity activity in diet-induced obesity C57Bl6/J mouse model assessed as basal insulin level in plasma at 30 mg/kg qd for 15 days measured on day 15 post 6 hrs fasting (reference value: 16959 +/- 4943 pg/ml). Type of data set: functional.
Data set [6] has as its system Mus musculus. Briefly: Antiobesity activity in diet-induced obesity C57Bl6/J mouse model assessed as final glucose level in plasma at 10 mg/kg bid for 15 days measured on day 15 post 6 hrs fasting (reference value: 184 +/- 30 mg/dL). Type of data set: functional.
Data set [7] has as its system Mus musculus. Put plainly: Antiobesity activity in diet-induced obesity C57Bl6/J mouse model assessed as change in plasma glucose level at 10 mg/kg qd for 15 days measured on day 15 post 6 hrs fasting. In kind it is functional.

The structures appear in SMILES notation.

Sequence of Cytochrome P450 2C19 (P33261 whole entry): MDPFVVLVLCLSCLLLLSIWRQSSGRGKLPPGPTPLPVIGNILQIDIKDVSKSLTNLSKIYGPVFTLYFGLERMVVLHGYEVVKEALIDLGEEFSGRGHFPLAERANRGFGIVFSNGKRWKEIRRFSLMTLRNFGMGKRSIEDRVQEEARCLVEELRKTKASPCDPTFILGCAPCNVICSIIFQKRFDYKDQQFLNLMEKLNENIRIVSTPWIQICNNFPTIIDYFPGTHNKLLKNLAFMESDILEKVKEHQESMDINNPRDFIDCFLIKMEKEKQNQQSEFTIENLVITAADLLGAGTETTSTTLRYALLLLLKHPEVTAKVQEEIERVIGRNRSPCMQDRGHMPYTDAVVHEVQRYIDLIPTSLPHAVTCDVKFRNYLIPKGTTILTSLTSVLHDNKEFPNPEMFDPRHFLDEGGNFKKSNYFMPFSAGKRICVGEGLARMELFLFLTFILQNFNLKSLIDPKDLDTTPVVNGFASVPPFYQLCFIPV

In the case of `O=C(O)CCc1cc(F)c(OCc2c(C(F)(F)F)ccn2-c2ccc(Cl)cc2)c(F)c1`, the INH is 10 µM on Cytochrome P450 2C19 and greater than 10 µM at Cytochrome P450 1A2. Moreover, the AUC(0-t) (commonly exposure summed from dosing to a finite time, without extrapolation to infinity) in [1] was 81700 ng·h/mL. In addition, the half-life (commonly the time needed for the level to fall by half in the phase considered) is 4.14 h in [2] and 4.72 h in [4]. Also, the Activity was 10% with Cavia porcellus; “Dose-dependent effect” with Mus musculus [3]; 17067 pg/mL in the data set on Mus musculus [5]; 170 mg/dL in the data set with Mus musculus [6]; -23.7 mg/dL with Mus musculus [7].
